Data reported in ChEMBL document CHEMBL3813690, “Synthesis and Th1-immunostimulatory activity of α-galactosylceramide analogues bearing a halogen-containing or selenium-containing acyl chain” (Bioorg Med Chem, 2016).
Activity calls are given as the source filed them. No cut-off for these calls is given here.

Assays:
Type in all cases: cell-based
[1] = organism: Mus musculus; assay: Activity at CD1d in C57BL/6 mouse splenocytes assessed as production of IL4 at 10 to 1000 nM after 48 hrs by ELISA
Outline: (§1)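 Freshly prepared mouse splenocytes, washed three times by centrifugation in medium, counted in Türk's solution, seeded at 3 × 10⁵ cells/well in RPMI1640 with 10% FBS and 1% penicillin–streptomycin. Ligands dissolved in pyridine (1 mg/mL stock), diluted in medium to final 10, 30, 100, 300 and 1000 nM. Incubated 48 h at 37 °C; supernatant IFN-γ and IL-4 measured by ELISA. KRN7000 as positive control.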

[2] = organism: Mus musculus; assay: Activity at CD1d in C57BL/6 mouse splenocytes assessed as production of IL4 at 100 nM after 48 hrs by ELISA relative to KRN7000; outline: as §1
[3] = organism: Mus musculus; assay: Activity at CD1d in C57BL/6 mouse splenocytes assessed as production of IFN-gamma at 10 to 1000 nM after 48 hrs by ELISA; outline: as §1
[4] = organism: Mus musculus; assay: Activity at CD1d in C57BL/6 mouse splenocytes assessed as ratio of IFN-gamma production to IL4 production at 100 nM after 48 hrs by ELISA; outline: as §1
[5] = organism: Mus musculus; assay: Activity at CD1d in C57BL/6 mouse splenocytes assessed as production of IFN-gamma at 100 nM after 48 hrs by ELISA relative to KRN7000; outline: as §1

Question: With `CCCCCCCCCCCCCCCCCCCCCCCCCC(=O)N[C@@H](CO[C@H]1O[C@H](CO)[C@H](O)[C@H](O)[C@H]1O)[C@H](O)[C@H](O)CCCCCCCCCCCCCC` as the compound, how does the Activity [1] read?
Answer: Active

Question: With `CCCCCCCCCCCCCC[C@@H](O)[C@@H](O)[C@H](CO[C@H]1O[C@H](CO)[C@H](O)[C@H](O)[C@H]1O)NC(=O)CCCCCCCCCCCCCCCCCCCCCCCCF` as the compound, how does the Activity [2] read?
Answer: 21%

Question: And the Activity [3]?
Answer: Active

Question: What about the Ratio [4] of the same compound?
Answer: 5

Question: And the Activity [1]?
Answer: Active

Question: And the Activity [5]?
Answer: 104%

Question: For `CCCCCCCCCCCCCC[Se]CCCCCCCCCCC(=O)N[C@@H](CO[C@H]1O[C@H](CO)[C@H](O)[C@H](O)[C@H]1O)[C@H](O)[C@H](O)CCCCCCCCCCCCCC`, which Activity [2] is on record?
Answer: 39%

Question: And the Activity [3]?
Answer: Active

Question: What about the Ratio [4] of the same compound?
Answer: 3.3

Question: What about the Activity [1] of the same compound?
Answer: Active

Question: What about the Activity [5] of the same compound?
Answer: 130%

Question: Which results are given for `CCCCCCCCCCCCCC[C@@H](O)[C@@H](O)[C@H](CO[C@H]1O[C@H](CO)[C@H](O)[C@H](O)[C@H]1O)NC(=O)CCCCCCCCCCCCCCCC[Se]CCCCCCCC`?
Answer: Activity [2]: 35%; Activity [3]: Active; Ratio [4]: 2.9; Activity [1]: Active; Activity [5]: 103%

Question: `CCCCCCCCCCCCCC[C@@H](O)[C@@H](O)[C@H](CO[C@H]1O[C@H](CO)[C@H](O)[C@H](O)[C@H]1O)NC(=O)CCCCCCCCCCCCCCCCCCCCCCCCBr` was tested. Which Activity [2] did it give?
Answer: 19%

Question: And the Activity [3]?
Answer: Active

Question: And the Ratio [4]?
Answer: 4.4

Question: And the Activity [1]?
Answer: Active

Question: What about the Activity [5] of the same compound?
Answer: 84%

Question: What does the source list for `CCCCCCCCCCCCCC[C@@H](O)[C@@H](O)[C@H](CO[C@H]1O[C@H](CO)[C@H](O)[C@H](O)[C@H]1O)NC(=O)CCCCCCCCCCCCCCCCCCCCCCCCCl`?
Answer: Activity [2]: 18%; Activity [3]: Active; Ratio [4]: 3.8; Activity [1]: Active; Activity [5]: 68%
